# Rows were chosen to be rich in hits. Some 0.79% of all compounds tested hit in one or more screens of this group.
# bIAP inhibitor – intestinal alkaline phosphatase (bovine) inhibition; purified bovine IAP, CDP-star luminescence, 30 min; inhibition, % at 20 µM; 190,000 tested, under 10 active; AID 1019;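 active = over 50% inhibition of intestinal alkaline phosphatase at 20 µM in the single-dose screen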
#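 Assay system: bovine IAP enzyme; medium: DEA buffer 100 mM, pH 9.8, with MgCl2 1.0 mM, ZnCl2 0.02 mM; doses: 20 µM single dose; incubation: enzyme reaction for 30 min at room temperature; detection: CDP-star luminescence signal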
# mIAP act – increases mouse intestinal alkaline phosphatase activity; activation factor at 10 µM; actives 0.24% (n = 330,000); AID 2805; muIAP, CDP-Star luminescence, 30 min; hits give high values; 1 = vehicle-only enzyme signal, 0 = enzyme-free wells;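 active = activation factor of at least 2 at 20 µM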
#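 System: Mouse IAP enzyme | Also added: CDP-Star substrate | Dosing: Compounds dispensed in DMSO | Schedule: 30 min enzyme-substrate-compound incubation at room temperature | Technique: Chemiluminescence readout | Control set: DMSO-only wells and no-enzyme negative control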
# hIAP act – human IAP activation. activation factor at 10 µM. P09923. actives 0.16% (n = 330,000). purified human IAP, CDP-Star luminescence, 30 min; hits give high values; 1 = vehicle-only enzyme, 0 = enzyme-free background;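 active = activation factor of the enzyme at least 2-fold when tested at 20 µM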
# Target sequence (P09923 whole entry, looked up): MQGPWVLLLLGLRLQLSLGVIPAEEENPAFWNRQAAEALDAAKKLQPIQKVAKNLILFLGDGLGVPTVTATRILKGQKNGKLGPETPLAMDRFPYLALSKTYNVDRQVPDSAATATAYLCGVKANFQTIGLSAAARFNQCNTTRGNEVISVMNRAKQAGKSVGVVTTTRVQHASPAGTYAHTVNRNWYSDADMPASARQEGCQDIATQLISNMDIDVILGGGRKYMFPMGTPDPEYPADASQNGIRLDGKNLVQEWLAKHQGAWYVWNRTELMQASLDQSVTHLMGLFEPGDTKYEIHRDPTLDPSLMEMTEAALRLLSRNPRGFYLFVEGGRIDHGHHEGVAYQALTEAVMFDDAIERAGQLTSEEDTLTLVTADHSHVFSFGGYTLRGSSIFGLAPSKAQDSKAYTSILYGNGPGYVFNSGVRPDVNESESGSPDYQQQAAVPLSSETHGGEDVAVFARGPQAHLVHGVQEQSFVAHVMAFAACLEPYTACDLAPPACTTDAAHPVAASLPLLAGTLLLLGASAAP
# hIAP inh – human IAP inhibition. purified IAP, CDP-Star luminescence, 30 min. inhibition, % at 10 µM. actives 0.12% (n = 330,000). AID 2544;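 active = inhibition reaching a set limit with compound at 10 µM in the primary screen, cut at about 35% in these data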;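 also: plate controls were DMSO wells with enzyme for no effect and no-enzyme buffer wells for full effect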
# mIAP inh – mouse IAP inhibition; purified mouse IAP, CDP-Star luminescence, 30 min; actives 0.2% (n = 330,000); AID 2806; inhibition, % at 10 µM;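 active = inhibition of at least 40% at 10 µM in the primary screen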;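 also: plate controls were DMSO with enzyme for no effect and no enzyme wells for full effect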
# bIAP activator – intestinal alkaline phosphatase (bovine) activation. purified bovine IAP, CDP-star luminescence, 30 min; hits give high values; fold of DMSO-control signal, blank-subtracted. activation factor at 20 µM. actives 0.17% (n = 200,000);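 active = activation factor of 2 or more at 20 µM, a signal rise over negative controls twice the positive control's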
# hIAP act confirm – human IAP activation confirmation | activation (%Activity, negative = activation), % at 8.3 µM | actives 10% (n = 880) | AID 434926 | purified IAP, CDP-Star luminescence, 30 min; hits give low values | shares compounds with hIAP act;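 active = at least twofold enzyme activation in any of six single-dose repeats, which the averaged readout prints as negative percent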
# Active calls of the source: *; i = inactive; x = not tested or not shown.
SMILES,bIAP inhibitor,mIAP act,hIAP act,hIAP inh,mIAP inh,bIAP activator,others
Cc1cc(C)n(-c2ccccc2C#N)n1,x,0.98,0.9,10,2,x,
CCCCOc1ccc(CSCCNC(=S)Nc2ccccc2)cc1,2,1.8,1.1,-11,-84,1,
O=C(Nc1nccs1)c1nc[nH]c1C(=O)N1CCc2ccccc2C1,x,0.94,2.1*,-109,6,x,hIAP act confirm=-49
COc1ccc(NC(=O)NCCCCc2ccccc2)cc1OC,x,1.4,1.4,-35,-42,x,
Cc1ccc2nc(CCCc3nc4ccc(C)cc4[nH]3)[nH]c2c1,x,1.2,2.7*,-171,-24,x,hIAP act confirm=-60
CC(C)(C)NC(=O)C(c1ccco1)N(C(=O)Cn1nnc(-c2ccc(F)cc2)n1)c1ccccc1F (stereo not given),-1,1.1,1.2,-22,-13,1,
Cc1cc(C)n2nc(CC(=O)NNC(=O)COc3cccc(C)c3C)nc2n1,x,0.91,2.1*,-106,10,x,hIAP act confirm=-26
CCC(C)(C)C1CCc2[nH]nc(C(=O)N/N=C(\C)c3ccco3)c2C1 (stereo not given),x,0.98,2.1*,-110,2,x,hIAP act confirm=63
O=C(N/N=C/c1ccco1)c1cc(-c2ccc(Cl)s2)[nH]n1,-26,0.96,2*,-101,4,1.3,hIAP act confirm=-66
Cc1ccc(C(=O)Nc2nnc(CC(=O)N/N=C/c3ccncc3)s2)cc1,-7,0.83,0.99,1,17,1.1,
Oc1ccc(-c2cn3ccccc3n2)cc1O,x,0.97,0.51,49*,3,x,hIAP act confirm=12
Cc1ccsc1/C=N/Nc1ncnc2nc[nH]c12,-24,0.97,2.3*,-126,3,1.2,hIAP act confirm=-11
COc1ccc(C2=NN(C3=NN=C(N)Cc4ncnn43)C(O)(C(F)(F)F)C2)cc1 (stereo not given),-72,0.86,2.6*,-160,14,1.7,hIAP act confirm=42
CCOC(=O)C1=CN(Cc2ccco2)S(=O)(=O)NC1c1cccc(OC)c1 (stereo not given),x,1,x,x,0,x,
Cc1nc2c3cnn(-c4ccc(C)c(C)c4)c3ncn2n1,6,1,0.26,74*,-5,0.9,hIAP act confirm=-27
CC(=O)N1c2ccc(S(=O)(=O)N3CCCC3)cc2CC1C(=O)NCc1ccccc1F (stereo not given),x,0.95,0.97,3,4,x,
CC(=O)Nc1cccc(C(=O)NNC(=O)c2n[nH]c(=O)c3ccccc23)c1,x,0.87,2.3*,-133,13,x,hIAP act confirm=-125*
Cc1ccc(-n2c(-c3cccnc3)n[nH]c2=S)c(C)c1,14,0.94,3*,-200,6,0.9,hIAP act confirm=15
COc1ccc2nc(NNC(=O)c3cc(=O)c4ccccc4o3)sc2c1,4,0.86,2.2*,-124,14,1,hIAP act confirm=-71
CCOC(=O)c1ccc(Oc2cn[nH]c2-c2ccc(OCC(=O)NN)cc2O)cc1,x,0.94,2.4*,-136,6,x,hIAP act confirm=4
Nc1nnc(Cc2cccc(Br)c2)s1,x,1,2.1*,-106,-3,x,hIAP act confirm=-41
CCN1/C(=C/c2ccc3ccccc3[n+]2CC)C=Cc2ccccc21,x,0.74,0.64,36*,26,0.3,hIAP act confirm=-49
COc1ccccc1NC(=S)NC1CCC(CC2CCC(NC(=S)Nc3ccccc3OC)CC2)CC1 (stereo not given),6,2,1.1,-13,-98,0.9,
CC(C)c1ccc(OCC(=O)NC2CC(C)(C)NC(C)(C)C2)c(Br)c1,x,0.96,1.3,-32,4,x,
O=C(Cc1c(Cl)cccc1Cl)N1CCN(S(=O)(=O)c2cccs2)CC1,x,1.1,1,-5,-11,x,
SMILES,bIAP inhibitor,mIAP act,hIAP act,hIAP inh,mIAP inh,bIAP activator,others
CCCOc1cc(N(CC)CC)ccc1/C=C(/C#N)c1nc2ccc(C)cc2[nH]1,48,0.68,0.63,37*,32,0.5,hIAP act confirm=4
Cc1ccc(S(=O)(=O)N2CCN(C(=O)Cn3c(=O)oc4ccccc43)CC2)c(C)c1,x,0.98,1.1,-6,2,x,
CCOC(=O)C1=CN(Cc2ccco2)S(=O)(=O)N(CC)C1c1ccccc1 (stereo not given),x,1.1,x,x,-10,x,
CCOc1cccc2sc(Nc3nc4ccc(NC(C)=O)cc4s3)nc12,-14,1.4,2.1*,-108,-39,1.1,hIAP act confirm=9
Cc1ccc(Cl)cc1NC(=O)C(=O)N/N=C/c1ccc2c(c1)OCO2,x,0.93,2.2*,-116,7,x,hIAP act confirm=40
COc1cc(C(=O)NC(=S)NNC(=O)c2cnccn2)cc(OC)c1OC,31,0.76,2.2*,-116,24,0.7,hIAP act confirm=-22
COc1cc(/C=C2\Oc3cc(O)ccc3C2=O)ccc1O,x,0.8,0.55,46*,20,x,hIAP act confirm=10
COc1ccc(S(=O)(=O)Nc2cc(Sc3ncn[nH]3)c(O)cc2C)cc1,x,0.64,1,-4,36,x,
CC(=O)Nc1ccc(S(=O)(=O)NNC(=O)C(=O)NNc2ccccn2)cc1,x,0.93,2.8*,-185,7,x,hIAP act confirm=-31
CCCNC(=S)NNC(=O)c1cc(C2CC2)nc2ccccc12,x,0.95,2.2*,-117,5,x,hIAP act confirm=0
CN(C)C(=S)Nc1ccc(S(=O)(=O)N2CCCCC2)cc1,x,0.95,0.97,3,4,x,
Cc1ccc(OCCNS(=O)(=O)c2ccc(N3CCCC3=O)cc2)cc1,24,0.98,0.64,36*,2,0.8,hIAP act confirm=-70
CC(C1CC2CCC1C2)N1CC(O)=C(c2nc3ccccc3[nH]2)C1=N (stereo not given),x,1,1.8,-84,-4,x,
CC1CC(C)CN(S(=O)(=O)c2ccc3c(c2)CC(C)N3C(=O)C2CC2)C1 (stereo not given),x,0.94,1.3,-26,6,x,
Cc1ccc(CNC(=O)c2cc(-c3cc(C)cc(C)c3O)n[nH]2)cc1,x,1.2,1.9,-90,-21,x,
O=C(NN=Cc1ccc(F)cc1)c1ccccc1NS(=O)(=O)c1cccs1,x,1,1.1,-6,0,x,
CCN(C(=O)COC(=O)Cn1c(C)csc1=O)c1c(N)n(Cc2ccccc2)c(=O)[nH]c1=O,x,0.93,1.1,-10,7,x,
O=C(NCc1ccc2c(c1)OCO2)Nc1cccc(Cl)c1,x,1.9,1.1,-10,-92,x,
NC(=O)NC(=O)COC(=O)c1ccc(OC(F)F)cc1,4,0.96,1.3,-27,4,1,
O=C(CCNS(=O)(=O)c1ccccc1)NNC(=O)c1csc(N2CCOCC2)n1,x,0.81,1.9,-91,19,x,
O=[N+]([O-])c1ccc(Cl)c(S(=O)(=O)Nc2cccc(S(=O)(=O)NC3=NCCC3)c2)c1,x,0.94,0.92,8,6,x,
COc1cccc(/C=N/NC(=O)c2ccc(=O)[nH]n2)c1O,x,0.89,2.4*,-144,11,x,hIAP act confirm=2
COc1cc(OC)c(OC)cc1/C=N/NC(=O)c1cc(-c2cccn2C)n[nH]1,-22,0.97,0.96,4,3,1.2,
Cc1ccc(S(=O)(=O)N2CCN(C(=O)c3cc(C4CC4)nc4c3cnn4C(C)C)CC2)cc1,x,0.94,1.1,-6,6,x,
COc1ccc(S(=O)(=O)N2CCN(CC(=O)c3ccc(O)c(O)c3)CC2)cc1,x,0.71,0.61,39*,29,x,hIAP act confirm=-19
Oc1ccc(-c2csc(-c3cccnc3)n2)cc1O,x,0.75,0.59,41*,25,x,hIAP act confirm=6
CC(C(=O)OCC(=O)NC1CCCCC1)N1C(=O)c2ccccc2C1=O (stereo not given),x,1,1,-2,-3,x,
